Experimental data as given in ChEMBL document CHEMBL1255465, “Persistence of uropathogenic Escherichia coli in the face of multiple antibiotics” (Antimicrob Agents Chemother, 2010).
Activity calls are given as the source filed them. The rule behind the calls is not given here.

What was measured:
[1] = test system: 5637; assay: Cytotoxicity against human 5637 cells assessed as mild induction of cell death by trypan blue exclusion assay; assay type: cell-based
Summary of the method: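 Integrity of 5637 cells after drug treatment assessed by 0.4% trypan blue exclusion, following a standard protocol.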

[2] = test system: Escherichia coli; assay: Antibacterial activity against uropathogenic Escherichia coli UTI89 infected in human 5637 cells assessed as decrease in intracellular bacterial level at 700 to 1000 ug/ml after 12 hrs by serial dilution method; assay type: functional, organism-based
Summary of the method: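 Confluent 5637 monolayers in triplicate infected with UTI89 (24-h static LB culture, type 1 pili) at MOI ~15 and spun 600 × g for 5 min. After 2 h: gentamicin 100 μg/ml for 2 h, then 10 μg/ml for 14 h. Then 12 h with drug at two concentrations. Cells lysed in 0.4% Triton X-100 and plated on LB agar. Titers expressed relative to 800 μg/ml gentamicin. ≥3 independent assays.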

[3] = test system: Escherichia coli; assay: Antibacterial activity against uropathogenic Escherichia coli UTI89 assessed as degradation of preexisting biofilm after 24 hrs by microscopy; assay type: functional, organism-based
Summary of the method: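 UTI89 diluted 1:100 into M9 medium and grown statically 48 h at 37°C in microtiter wells. Nonadherent cells removed, fresh M9 ± drug added for 24 h, using the higher of two tested concentrations. Viable bacteria in biofilms visualized by Live/Dead BacLight staining and microscopy.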

[4] = Drug level in Escherichia coli UTI89-infected CBA/J mouse urine at 1 mg/kg, po after 2 hrs; assay type: ADME, organism-based; design: dose 1 mg/kg, route oral; conditions: in vivo
Summary of the method: (§1)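 Urine collected by gentle bladder pressure 2 h after oral dosing of UTI89-infected CBA/J mice. 10 μl spotted on 7-mm filter discs, placed on fresh UTI89 lawns on LB agar. Clearance diameter measured after 24 h at 37°C. Urine drug level calculated from standard curves of discs holding known antibiotic concentrations.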

[5] = test system: 5637; assay: Cytotoxicity against human 5637 cells assessed as mild induction of cell death by LDH release assay; assay type: cell-based
[6] = test system: Escherichia coli; assay: Antibacterial activity against uropathogenic Escherichia coli UTI89 infected in CBA/J mouse assessed as decrease in bacterial invasion into layers of urothelium at 1 mg/kg, po administered on day 3 postinfection daily for 3 days measured on day 9 post-inoculation; assay type: functional, organism-based; design: dose 1 mg/kg
[7] = test system: Escherichia coli; assay: Antibacterial activity against uropathogenic Escherichia coli UTI89 assessed as inhibition of biofilm formation after 24 hrs by microtiterplate-based assay; assay type: functional, organism-based
Summary of the method: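 Biofilms of UTI89 formed for 48 h at 37°C without shaking in M9 (1:100 inoculum, triplicate wells). Fresh M9 ± drug (higher of two tested concentrations) then added for 24 h. Biomass stained with 0.1% crystal violet, solubilized in DMSO, read at A562, and expressed relative to untreated controls. Three independent experiments.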

[8] = test system: Escherichia coli; assay: Antibacterial activity against uropathogenic Escherichia coli UTI89 infected in CBA/J mouse assessed as decrease in bacterial load in bladder at 1 mg/kg, po administered on day 3 postinfection daily for 3 days measured on day 9 post-inoculation; assay type: functional, organism-based; design: dose 1 mg/kg; conditions: Urinary bladder
Summary of the method: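 Female CBA/J mice, 7–8 weeks old, inoculated transurethrally with ~10^7 CFU UTI89 (24-h static LB culture) in 50 μl PBS. From day 3, one oral gavage daily for 3 days, 50 μl; controls given water. On day 9, bladders homogenized in PBS with 0.025% Triton X-100 and plated on LB agar for CFU. 11 mice from two experiments; Mann-Whitney U test.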

[9] = test system: Escherichia coli; assay: Antibacterial activity against uropathogenic Escherichia coli UTI89 infected in CBA/J mouse assessed as decrease in bacterial invasion into layers of urothelium at 1 mg/kg, po administered on day 3 postinfection daily for 3 days measured on day 9 post-inoculation in presence of Triton X-100; assay type: functional, organism-based; design: dose 1 mg/kg
[10] = test system: Escherichia coli; assay: Antibacterial activity against uropathogenic Escherichia coli UTI89 isolated from urine samples of infected CBA/J mouse after 24 hrs by disk diffusion assay; assay type: functional, organism-based; summary of the method: as §1

C[C@@H]1O[C@@H]1P(=O)(O)O [FOSFOMYCIN]
Activity [1]: Toxic | inhibition [2]: Active | Activity [3]: Active | Drug uptake [4]: 4 µg/mL | Activity [5]: Toxic | inhibition [6]: inactive | Biofilm inhibition activity [7]: Active | inhibition [8]: inactive | inhibition [9]: Active | Activity [10]: Active
